A selection: hits, their analogues and other compounds. The true share with any hit is near 2.4%.
Calb FLC: affects C. albicans growth with fluconazole | C. albicans CaCi-2 (fluconazole-resistant clinical isolate) + fluconazole, Alamar Blue growth, 48 h | growth inhibition, % (no concentration beside the values) | hit rate 0.57% among 300,000 | AID 1979;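 active = growth inhibition above about 58% in most replicates, limit read from the data, passing the limit was not always enough; inconclusive = exactly half the replicates above a set limit; inactive = most replicates below a set limit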;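 also: all wells also contain fluconazole at 8 µg/ml as a sub-toxic cotreatment; 0% = median of DMSO wells and 100% = median of geldanamycin control wells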
HTR2A ag: agonists of mouse serotonin 5-HT2A receptor (HTR2A) | hit rate 0.66% among 360,000 | CHO-K1 mHTR2A beta-arrestin complementation, luminescence; percent of 30 µM serotonin response | P35363 | activation, % at 7.6 µM;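 active = activation above a run cutoff, the mean activation of all tested compounds plus 3 SD, cut at about 14% in these data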;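 also: 0% = plate median of compound wells and 100% = 30 µM serotonin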
Ins promoter up: MIN6 insulin promoter up-regulation | z-score at 5 µM | hit rate 0.3% among 190,000 | AID 1625 | MIN6 insulin promoter-GFP reporter, high-content imaging; hits give high values;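 active = z-score above 3 at 5 µM with at least 500 cells counted in the well; inconclusive = wells under 500 cells, flagged as cytotoxic or low count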
SR-BI HDL uptake: inhibitors of mouse SR-BI mediated HDL lipid uptake; Q61009; ldlA[mSR-BI] CHO cells, DiI-HDL uptake fluorescence, 3 h; inhibition, % at 12.5 µM; hit rate 0.96% among 320,000;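 active = mean replicate inhibition of at least 70% and a set share of replicates each scoring 70 or more; inconclusive = meets just one of the two criteria; inactive = fails both criteria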;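 also: 0% = median of neutral control wells and 100% = median of positive control wells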
Target sequence (Q61009 whole entry, looked up): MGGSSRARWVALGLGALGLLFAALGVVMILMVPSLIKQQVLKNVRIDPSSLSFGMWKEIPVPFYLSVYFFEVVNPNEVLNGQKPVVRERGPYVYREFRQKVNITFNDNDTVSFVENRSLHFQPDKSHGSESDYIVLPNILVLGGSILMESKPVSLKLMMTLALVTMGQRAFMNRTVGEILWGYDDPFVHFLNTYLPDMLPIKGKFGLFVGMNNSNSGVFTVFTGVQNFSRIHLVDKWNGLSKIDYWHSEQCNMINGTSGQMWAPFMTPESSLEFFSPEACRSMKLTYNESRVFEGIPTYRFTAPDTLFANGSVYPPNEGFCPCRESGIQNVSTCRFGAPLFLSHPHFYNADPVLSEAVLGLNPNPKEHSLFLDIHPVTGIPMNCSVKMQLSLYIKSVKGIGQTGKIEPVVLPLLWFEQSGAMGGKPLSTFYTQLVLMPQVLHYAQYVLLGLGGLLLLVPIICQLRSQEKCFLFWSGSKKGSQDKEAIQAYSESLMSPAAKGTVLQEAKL
SR-BI DiI-HDL act: enhances SR-BI lipid uptake from DiI-HDL; CHO ldlA[mSR-BI] cells, DiI-HDL uptake fluorescence, 3 h; 100 = double the neutral-control signal; activation, % at 12.5 µM; hit rate 0.096% among 320,000;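 active = mean replicate activation of at least 60% and every replicate at or above 60%; inconclusive = mean or all-replicate condition met, but not both; inactive = mean below 60% and not all replicates reaching 60%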;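 also: 0% = median plate neutral-control signal and 100% = twice that signal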
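Test system: SR-BI-overexpressing, LDLR-lacking CHO cells; Also added: labelled HDL, 10 µg/mL; Measured by: bottom-read cell fluorescence after medium removal, ex 550/em 595 nm; Timing: 3 h uptake period with compound, 37 °C; Buffer or medium: F12, 0.5% BSA, 25 mM HEPES; Doses: single compound concentration, delivered by pin transfer.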
beta cell repl: induces beta-cell replication in MIN6 cells. proliferation, % at 10 µM. hit rate 0.29% among 330,000. MIN6 cells proliferation, ATPlite luminescence, 48 h; cells starved in 0.2% serum; 100% = growth in 10% serum;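 active = compounds whose signal lies at least 3.5 SD above the mean of all wells on their plate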;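 also: 0% = DMSO-treated cells in low-serum medium and 100% = 10% serum control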
An asterisk follows results filed as active; ? = inconclusive; . = no result given.

SMILES	Calb FLC	HTR2A ag	Ins promoter up	SR-BI HDL uptake	SR-BI DiI-HDL act	beta cell repl
Cc1cc(C(=O)N/N=C/c2cc([N+](=O)[O-])ccc2O)c2ccccc2n1	24	-7	-0.15	118*	-118	-1
O=C(Nc1ccc(N2CCOCC2)cc1)c1ccncc1	24	2	0.16	-6	6	-2
O=C(NCc1cccnc1)c1ccc(-c2cccc(Cl)c2Cl)o1	61*	-7	0.1	6	-6	0
Cc1ccc(NC2CC(=O)N(c3cccc([N+](=O)[O-])c3)C2=O)cc1 (configuration not stated)	38	-2	0.7	83*	-83	-2
CC(C)(C)c1ccc(C(=O)NCCC(=O)N2CCCC2)cc1	-7	6	.	-16	16	-1
COc1ccc(CN2C(=O)c3ccc(C(=O)O)cc3C2=O)cc1	10	-2	.	-12	12	-2
O=C1C=C(c2ccc(CO)cc2)C[C@@H](c2ccc3c(c2)OCO3)C1	.	-4	.	-4	4	0
COc1ccc(C(=O)n2nc(C)cc2Nc2ccccc2)cc1	-2	-3	-0.5	77*	-77	2
COc1cc(C(=O)OCCCN2CCCN(CCCOC(=O)c3cc(OC)c(OC)c(OC)c3)CC2)cc(OC)c1OC	1	-9	.	81*	-81	-4
COc1cc2c(cc1OC)CN(c1ccc(-c3ccccc3OC)nn1)CC2	32	1	-0.84	45	-45	-1
CC(C)(C)NC(=O)NC(=O)CN1CCCc2ccccc21	114*	1	.	-4	4	-2
CCN(CC)c1ccc(C=Nc2cccc(S(=O)(=O)N3CCOCC3)c2)c(O)c1	.	-6	.	-11	11	-3
Cc1cccc(Cn2c(O)c(N=NC(=S)Nc3ccccc3F)c3ccccc32)c1	114*	0	-2.2	15	-15	-6
CCOC(=O)c1sc(NC(=O)c2ccc(Cl)s2)cc1C	-7	-3	-0.44	21	-21	0
Cn1nc(C(=O)OCC(=O)Nc2ccccc2[N+](=O)[O-])c2ccccc2c1=O	.	-4	.	-7	7	-2
CCOC(=O)c1c(-c2ccccc2)oc2ccc(OC(C)C(=O)O)cc12 (configuration not stated)	2	3	-0.19	-40	40	-3
O=C(Nc1ccc(Cl)c(Cl)c1)Nc1nccs1	64	5	-0.12	.	.	-6
O=C(NC1CCCCC1)C(c1ccncc1)N(C(=O)c1csnn1)c1cccc(F)c1 (configuration not stated)	0	-1	.	-15	15	-2
COc1cccc(N2CCN(S(=O)(=O)c3ccc(-n4cnnn4)cc3)CC2)c1	1	3	.	-5	5	-2
CSCCC1NC2(C(=O)Nc3c(Cl)cccc32)[C@@H]2C(=O)N(C3CCCC3)C(=O)[C@H]12 (some centres not stated)	55	3	-0.49	13	-13	-2
COc1cc(C(=O)Nc2cccc(-n3cnnn3)c2)cc(OC)c1OC	.	0	.	77*	-77	-2
CCS(=O)(=O)c1ncc(Cl)c(C(=O)Nc2ccc(S(=O)(=O)N(C)c3ccccc3)cc2)n1	0	-11	.	86*	-86	-7
NC(=O)c1c(NC(=O)COC(=O)c2ccc(S(=O)(=O)Nc3ccccc3)cc2)sc2c1CCCC2	33	8	-0.15	95*	-95	1
O=C(Nc1nc(-c2ccccc2)cs1)c1ccc(N2CCOCC2)c([N+](=O)[O-])c1	13	11	-0.71	79*	-79	-3
COCCN1CC(=O)N2C(c3cccc(C)c3)c3[nH]c4ccccc4c3C[C@H]2C1=O (some centres not stated)	5	2	.	68	-68	-2
SMILES	Calb FLC	HTR2A ag	Ins promoter up	SR-BI HDL uptake	SR-BI DiI-HDL act	beta cell repl
CCC(=O)N1CCC(C)(C(=O)NCc2ccc(F)cc2)C1 (configuration not stated)	.	3	.	.	.	.
Cc1ccc([N+](=O)[O-])cc1NC(=O)C1CCCC1	96*	0	.	5	-5	0
CC(C)CN(C(=O)COC(=O)CNC(=O)c1ccccc1F)C1CCS(=O)(=O)C1 (configuration not stated)	107*	-2	0.17	-1	1	-4
Cc1ccc(C(=O)NNc2c3ccccc3nc3ccccc23)cc1	-11	-1	-0.76	97*	-97	-1
Cc1nc2ccccc2cc1OCc1ccc(Cl)cc1	34	-6	1	17	-17	-6
COc1ccccc1-c1ccc2c(c1)C(C)(Cc1ccc(OC(F)(F)F)cc1)C(=O)N2 (configuration not stated)	.	-9	.	.	.	.

Assay outcomes: PubChem, several laboratories
